Drawing on ChEMBL document CHEMBL1157270, “Physalins from Witheringia solanacea as modulators of the NF-kappaB cascade” (J Nat Prod, 2006), this text covers Activity and IC50 for 3 compounds.

The source made the active and inactive calls.

Test [1] concerns Jurkat. The experiment in a line: Induction of apoptosis in human Jurkat T cells assessed as sub-G0/G1 fraction at 20 uM after 6 hrs by flow cytometry. It is filed as functional. In outline:
(§1)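 Jurkat cells (10^6) grown in RPMI 1640 with 10% heat-inactivated FBS, 2 mM glutamine, penicillin and streptomycin, then treated 6 or 24 h. Cells fixed in 70% ethanol for 24 h at 4 °C, washed in PBS with 4% glucose, treated with RNase A (50 U/mL) and stained with PI (20 µg/mL) for 1 h at room temperature. Subdiploid (sub-G0/G1) percentage measured by flow cytometry.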

Test [2] concerns HeLa. The experiment in a line: Cytotoxicity against human HeLa cells after 72 hrs by MTT assay. It counts as functional, cell-based. In outline: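 HeLa cells exposed to compound for 72 h, then incubated 2 h at 37 °C with 0.5 mg/mL MTT. Formazan dissolved in 90% 2-propanol with DMSO. IC50 read from the concentration–response.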
Test [3] concerns HeLa. The experiment in a line: Inhibition of PMA-induced NF-kappaB activation in human HeLa cells at 8 uM after 7 hrs by IL6/luciferase reporter gene assay. It is filed as cell-based. In outline:
(§2)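 HeLa cells stably transfected with an IL-6 promoter–luciferase reporter, stimulated with PMA (50 ng/mL final) for 7 h in the presence of compound. Luminescence given as % of RLU of the PMA-stimulated control, mean of three experiments. Active if ≥30% of positive control. Unstimulated cells served as negative control.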

In test [4] the test system is HeLa. As to the kind of experiment: Inhibition of PMA-induced NF-kappaB activation in human HeLa cells at 2 uM after 7 hrs by IL6/luciferase reporter gene assay relative to untreated control. It is filed as cell-based. On the set-up: scale not given: the % may be the effect or the level left. The gist of the method:
as §2

Test [5] deals with Jurkat. As to the kind of experiment: Induction of apoptosis in human Jurkat T cells assessed as sub-G0/G1 fraction at 10 uM after 24 hrs by flow cytometry. It counts as functional. The gist of the method: as §1
Test [6] concerns Jurkat. As to the kind of experiment: Induction of apoptosis in human Jurkat T cells assessed as sub-G0/G1 fraction at 1 uM after 6 hrs by flow cytometry. It counts as functional. The gist of the method:
as §1

The test system of test [7] is HeLa. The experiment in a line: Cytotoxicity against human HeLa cells at 100 uM. It counts as functional, cell-based.
For test [8], the system named is Jurkat. As to the kind of experiment: Inhibition of TNF-alpha-induced NF-kappaB activation in human Jurkat 5.1 cells preincubated for 30 mins measured after 6 hrs by HIV1-LTR luciferase assay. It is filed as cell-based. In outline: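 5.1 cells preincubated with compound (5, 10, 20 µM) for 30 min, then stimulated with TNF (2 ng/mL) for 6 h. Lysis in Tris phosphate pH 7.8 buffer with Triton X-100. Luciferase read after subtracting lysis-buffer background and normalised to Bradford protein (RLU/µg). Result expressed as fold induction, mean of three experiments.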

Test [9] relates to Jurkat. As to the kind of experiment: Induction of apoptosis in human Jurkat T cells assessed as sub-G0/G1 fraction at 10 uM after 6 hrs by flow cytometry. It counts as functional. In outline: as §1
Test [10] concerns Jurkat. The experiment in a line: Induction of apoptosis in human Jurkat T cells assessed as sub-G0/G1 fraction at 20 uM after 24 hrs by flow cytometry. It counts as functional. In outline:
as §1

Test [11] concerns HeLa. The experiment in a line: Inhibition of PMA-induced NF-kappaB activation in human HeLa cells at 4 uM after 7 hrs by IL6/luciferase reporter gene assay relative to untreated control. On the set-up: scale not given: the % may be the effect or the level left. It is filed as cell-based. The gist of the method: as §2
For test [12], the system named is HeLa. The experiment in a line: Inhibition of PMA-induced NF-kappaB activation in human HeLa cells at 16 uM after 7 hrs by IL6/luciferase reporter gene assay. It is filed as cell-based. The gist of the method: as §2
The subject of test [13] is HeLa. The experiment in a line: Cytotoxicity against human HeLa cells after 7 hrs. It is filed as functional, cell-based. In outline: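 HeLa cells stably carrying an IL-6 promoter–luciferase reporter, exposed to compound with PMA (50 ng/mL final) for 7 h. Toxicity judged visually at 40× magnification from changes in cell morphology.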
For test [14], the system named is Jurkat. The experiment in a line: Induction of apoptosis in human Jurkat T cells assessed as sub-G0/G1 fraction at 1 uM after 24 hrs by flow cytometry. It is filed as functional. The gist of the method: as §1
The next test is filed under the species Homo sapiens. The experiment in a line: Inhibition of NF-kappaB activation in human HeLa-Tet-On cells assessed as inhibition of doxycyclin-induced HIV1-LTR transactivation at 5 uM after 6 hrs by luciferase reporter gene assay. It counts as cell-based. The gist of the method: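 HeLa-Tet-On-Luc cells seeded at 5 × 10^5 cells/mL the day before, then stimulated with doxycycline (2 µg/mL) with or without compound for 6 h. Cells washed in PBS and lysed, and luciferase activity measured.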

The subject of test [15] is HeLa. As to the kind of experiment: Cytotoxicity against human HeLa cells at 100 ug/mL.

In the case of `C[C@@]12C[C@H]3OC(=O)[C@@H]1CO[C@]14O[C@]5([C@H]2C1=O)[C@@](O)(CC[C@H]1[C@H]4C[C@H]2O[C@]24CC=CC(=O)[C@]14C)C(=O)O[C@@]35C` [PHYSALIN F], the Activity with Jurkat [1] is 1.64%; in the test on HeLa [4] it was 20%; in the test with Jurkat [5], 58.2%; in the test on Jurkat [6], 2.71%; in the test on HeLa [7], “Toxic”; in the test with Jurkat [8] it was “Dose-dependent effect”. In addition, the Activity in the test with Jurkat [9] is 2.07%; in the test on Jurkat [10], 64.6%; with HeLa [11] it was 7%; in the test on HeLa [13] it was “Not toxic”; with Jurkat [14] it was 50.2%. Inhibition in the test on HeLa [2] was half-maximal at 2000 nM (IC50). Also, the result with HeLa [3] and in the test on HeLa [12] was Active. The result in the test listed under Homo sapiens was inactive.
In the case of `C[C@@]12C[C@H]3OC(=O)[C@@H]1CO[C@@]14O[C@]5([C@H]2C1=O)[C@@](O)(CC[C@H]1[C@H]4C[C@@H](O)[C@@]2(O)CC=CC(=O)[C@]12C)C(=O)O[C@@]35C`, the Activity result in the test on HeLa [7] was “Not toxic”.
`C[C@]12C(=O)C=CCC1=CC[C@@H]1[C@@H]2CC[C@]2(O)C(=O)O[C@@]3(C)[C@H]4C[C@]5(C)[C@@H](CO[C@@]16O[C@@]32[C@H]5C6=O)C(=O)O4` [PHYSALIN B]: the Activity was 2.08% in the test on Jurkat [1]; 49.7% with Jurkat [5]; 1.83% in the test on Jurkat [6]; “Toxic” with HeLa [15]; 2.08% with Jurkat [9]; 50% in the test on Jurkat [10]. For the same compound, the Activity entry with HeLa [13] is “Not toxic”; in the test with Jurkat [14] it was 6.27%. In addition, in the test on HeLa [2], the IC50 came out at 2000 nM. Further, the result in the test on HeLa [3] and with HeLa [12] was Active.
